Results: the array DNA melting data of Ke et al. (doi:10.1101/2024.01.08.574731)

How the values were obtained:
[1] = melting temperature; fluorescence melt of hairpins on a sequencing array, two-state fit, raised by 9.35 °C to match UV melts; settings: sodium 0.088 M
Summary of the method: (§1)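 To match UV melts, fitted temperatures were raised by 9.35 °C. These fits were bootstrapped two-state models that gave melting temperature and folding enthalpy, combined by inverse variance over four replicates. The input was normalised Cy3 fluorescence of library hairpins with annealed Cy3 and quencher oligos on a sequenced MiSeq flow cell, imaged in 50 mM Na-HEPES pH 8.0, 25 mM NaCl in 2.5 °C steps up to 60 °C.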

[2] = folding enthalpy; higher = less favourable; fluorescence melt of hairpins on a sequencing array, two-state fit; settings: sodium 0.088 M
Summary of the method: as §1

## GAGGACACGAAAGTGCTC (((..(((....))))))
[1]
  Tm: 35.9 °C
[2]
  folding enthalpy: -14.4 kcal/mol

## GAGGACCGAAAGGTACTC (((.(((....))).)))
[1]
  Tm: 64.9 °C
[2]
  folding enthalpy: -33.4 kcal/mol

## GAGGACCGAAAGGTGCTC (((.(((....))).)))
[1]
  Tm: 60.4 °C
[2]
  folding enthalpy: -32.2 kcal/mol

## GAGGACGAAAGTCACTC ((((((....))).)))
[1]
  Tm: 43.1 °C
[2]
  folding enthalpy: -17.9 kcal/mol

## GAGGACGAAAGTCGCCTC ((((((....)))..)))
[1]
  Tm: 38.9 °C
[2]
  folding enthalpy: -14.9 kcal/mol

## GAGGACGAAAGTCTCTC ((((((....))).)))
[1]
  Tm: 46.5 °C
[2]
  folding enthalpy: -18 kcal/mol

## GAGGACGAAAGTCTTCTC ((((((....)))..)))
[1]
  Tm: 48 °C
[2]
  folding enthalpy: -23 kcal/mol

## GAGGACGGAAACATCCTC (((((.(....).)))))
[1]
  Tm: 38.3 °C
[2]
  folding enthalpy: -26.7 kcal/mol

## GAGGACGGAAACGCCCTC ((((.((....)).))))
[1]
  Tm: 51.7 °C
[2]
  folding enthalpy: -47.2 kcal/mol

## GAGGAGGGAAACCTCTTC ((.((((....)))).))
[1]
  Tm: 47.8 °C
[2]
  folding enthalpy: -27.7 kcal/mol

## GAGGATGAAAATCCTC ((((((....))))))
[1]
  Tm: 54.7 °C
[2]
  folding enthalpy: -37 kcal/mol

## GAGGATGGAAACACCCTC ((((.((....)).))))
[1]
  Tm: 38.1 °C
[2]
  folding enthalpy: -32.6 kcal/mol

## GAGGCAACGAAAGTTCTC (((..(((....))))))
[1]
  Tm: 24.4 °C
[2]
  folding enthalpy: -11.3 kcal/mol

## GAGGCACGAAAGTGCTC (((.(((....))))))
[1]
  Tm: 45.9 °C
[2]
  folding enthalpy: -9.34 kcal/mol

## GAGGCAGGAAACCGCCTC (((((.(....).)))))
[1]
  Tm: 54.9 °C
[2]
  folding enthalpy: -33.2 kcal/mol

## GAGGCCGAAAGGCAGCTC ((((((....)))..)))
[1]
  Tm: 50.6 °C
[2]
  folding enthalpy: -13.7 kcal/mol

## GAGGCCGAAAGGCCCCTC ((((((....)))..)))
[1]
  Tm: 49.7 °C
[2]
  folding enthalpy: -9.61 kcal/mol

## GAGGCCGAAAGGCTACTC ((((((....)))..)))
[1]
  Tm: 42.9 °C
[2]
  folding enthalpy: -11.7 kcal/mol

## GAGGCCGAAAGGCTGCTC ((((((....)))..)))
[1]
  Tm: 45.9 °C
[2]
  folding enthalpy: -12.1 kcal/mol

## GAGGCCGGAAACGACCTC ((((.((....)).))))
[1]
  Tm: 52.9 °C
[2]
  folding enthalpy: -44.9 kcal/mol

## GAGGCGGGAAACCACCTC ((((.((....)).))))
[1]
  Tm: 49.1 °C
[2]
  folding enthalpy: -36.9 kcal/mol

## GAGGCGGGAAACCGCCCC (.(((((....))))).)
[1]
  Tm: 46.4 °C
[2]
  folding enthalpy: -7.11 kcal/mol

## GAGGCTGCGAAAGCACTC (((..(((....))))))
[1]
  Tm: 34.3 °C
[2]
  folding enthalpy: -11.2 kcal/mol

## GAGGGACCGAAAGGTCTC (((..(((....))))))
[1]
  Tm: 38.3 °C
[2]
  folding enthalpy: -11.6 kcal/mol

## GAGGGACGAAAGTCGCTC (((.(((....))).)))
[1]
  Tm: 65.6 °C
[2]
  folding enthalpy: -34.3 kcal/mol

## GAGGGAGAAATCCCTC ((((((....))))))
[1]
  Tm: 53.8 °C
[2]
  folding enthalpy: -36 kcal/mol

## GAGGGCGAAAGCCACCTC ((((((....)))..)))
[1]
  Tm: 38.1 °C
[2]
  folding enthalpy: -11 kcal/mol

## GAGGGCGAAAGCCGGCTC ((((((....)))..)))
[1]
  Tm: 51 °C
[2]
  folding enthalpy: -12.1 kcal/mol

## GAGGGCGGAAACACCCTC (((((.(....).)))))
[1]
  Tm: 49.6 °C
[2]
  folding enthalpy: -33.7 kcal/mol

## GAGGGGACGAAAGTCCTC (((..(((....))))))
[1]
  Tm: 41.2 °C
[2]
  folding enthalpy: -8.85 kcal/mol

## GAGGGGCCGAAAGGCCTC (((..(((....))))))
[1]
  Tm: 46.4 °C
[2]
  folding enthalpy: -7.41 kcal/mol

## GAGGGGGGAAACCTCCTC ((((.((....)).))))
[1]
  Tm: 51.4 °C
[2]
  folding enthalpy: -33.7 kcal/mol

## GAGGGTCCGAAAGGACTC (((..(((....))))))
[1]
  Tm: 41.3 °C
[2]
  folding enthalpy: -9.51 kcal/mol

## GAGGGTGGAAACGCCTTC ((.((.(....).)).))
[1]
  Tm: 34.1 °C
[2]
  folding enthalpy: -25.7 kcal/mol

## GAGGGTGGAAACGCTCTC (((.(.(....).).)))
[1]
  Tm: 49.4 °C
[2]
  folding enthalpy: -20.3 kcal/mol

## GAGGTACGAAAGTAACTC (((.(((....))).)))
[1]
  Tm: 54.1 °C
[2]
  folding enthalpy: -38.6 kcal/mol

## GAGGTAGGAAACTGCCTC ((((.((....)).))))
[1]
  Tm: 49.9 °C
[2]
  folding enthalpy: -37.1 kcal/mol

## GAGGTCCGAAAGGAACTC (((.(((....))).)))
[1]
  Tm: 61.5 °C
[2]
  folding enthalpy: -40.6 kcal/mol

## GAGGTCGGAAACAACCTC (((((.(....).)))))
[1]
  Tm: 41.2 °C
[2]
  folding enthalpy: -28.8 kcal/mol

## GAGGTCGGAAACGGTCTC (((..((....))..)))
[1]
  Tm: 39.6 °C
[2]
  folding enthalpy: -23.4 kcal/mol

## GAGGTGCGAAAGCAACTC (((.(((....))).)))
[1]
  Tm: 66.5 °C
[2]
  folding enthalpy: -26.2 kcal/mol

## GAGGTTGAAAAACCTC ((((((....))))))
[1]
  Tm: 58.2 °C
[2]
  folding enthalpy: -32.6 kcal/mol

## GAGGTTGGAAACAACCTC (((((((....)))))))
[1]
  Tm: 65.8 °C
[2]
  folding enthalpy: -43.3 kcal/mol

## GAGGTTGGAAACAGCCTC ((((.((....)).))))
[1]
  Tm: 50.1 °C
[2]
  folding enthalpy: -32.4 kcal/mol

## GAGGTTGGAAACAGCTTC ((.(.((....)).).))
[1]
  Tm: 39.9 °C
[2]
  folding enthalpy: -36 kcal/mol

## GAGGTTGGAAACGATCTC (((.(.(....).).)))
[1]
  Tm: 29.5 °C
[2]
  folding enthalpy: -17.3 kcal/mol

## GAGTAACGAAAGTTCTC (((.(((....))))))
[1]
  Tm: 37.1 °C
[2]
  folding enthalpy: -21.9 kcal/mol

## GAGTACCGAAAGGTCCTC (((.(((....))).)))
[1]
  Tm: 45.3 °C
[2]
  folding enthalpy: -25.2 kcal/mol

## GAGTACCGAAAGGTCTC (((.(((....))))))
[1]
  Tm: 48.7 °C
[2]
  folding enthalpy: -21.6 kcal/mol

## GAGTACGAAAGTAGCCTC ((((((....)))..)))
[1]
  Tm: 27.3 °C
[2]
  folding enthalpy: -11.8 kcal/mol

## GAGTACGAAAGTAGCTC ((((((....))).)))
[1]
  Tm: 37.5 °C
[2]
  folding enthalpy: -23.3 kcal/mol

## GAGTACGGAAACGTACTC (((((((....)))))))
[1]
  Tm: 64 °C
[2]
  folding enthalpy: -42.5 kcal/mol

## GAGTAGAAATACTC (((((....)))))
[1]
  Tm: 36.5 °C
[2]
  folding enthalpy: -16.7 kcal/mol

## GAGTAGACGAAAGTCCTC (((..(((....))))))
[1]
  Tm: 32.8 °C
[2]
  folding enthalpy: -14.1 kcal/mol

## GAGTAGCCGAAAGGCCTC (((..(((....))))))
[1]
  Tm: 38.4 °C
[2]
  folding enthalpy: -10.7 kcal/mol

## GAGTAGCGAAAGCTCCTC (((.(((....))).)))
[1]
  Tm: 39.5 °C
[2]
  folding enthalpy: -20 kcal/mol

## GAGTAGCGAAAGCTCTC (((.(((....))))))
[1]
  Tm: 46.2 °C
[2]
  folding enthalpy: -17.8 kcal/mol

## GAGTAGGGAAACCTACCC (.(((((....))))).)
[1]
  Tm: 35.1 °C
[2]
  folding enthalpy: -15.4 kcal/mol

## GAGTAGGGAAACCTATTC ((.((((....)))).))
[1]
  Tm: 32.5 °C
[2]
  folding enthalpy: -25.5 kcal/mol

## GAGTATGAAAATACTC ((((((....))))))
[1]
  Tm: 50.3 °C
[2]
  folding enthalpy: -36.5 kcal/mol

## GAGTCAGGAAACTGGCTC (((.(((....))).)))
[1]
  Tm: 54.1 °C
[2]
  folding enthalpy: -43.1 kcal/mol

## GAGTCCCGAAAGGGCCTC (((.(((....))).)))
[1]
  Tm: 52.4 °C
[2]
  folding enthalpy: -26.6 kcal/mol

## GAGTCCCGAAAGGGCTC (((.(((....))))))
[1]
  Tm: 59.5 °C
[2]
  folding enthalpy: -25.5 kcal/mol

## GAGTCCGAAAGGAATCTC ((((((....)))..)))
[1]
  Tm: 50.2 °C
[2]
  folding enthalpy: -18.8 kcal/mol

## GAGTCCGAAAGGACCCTC ((((((....)))..)))
[1]
  Tm: 43.5 °C
[2]
  folding enthalpy: -10.3 kcal/mol

## GAGTCCGAAAGGAGGCTC ((((((....)))..)))
[1]
  Tm: 47.4 °C
[2]
  folding enthalpy: -20.7 kcal/mol

## GAGTCCGAAAGGATGCTC ((((((....)))..)))
[1]
  Tm: 40.5 °C
[2]
  folding enthalpy: -16.9 kcal/mol

## GAGTCCGAAAGGATTCTC ((((((....)))..)))
[1]
  Tm: 50.6 °C
[2]
  folding enthalpy: -24.4 kcal/mol
